In ChEMBL document CHEMBL1125322, “Stabilization of the N-terminal residues of luteinizing hormone-releasing hormone agonists and the effect on pharmacokinetics” (J Med Chem, 1992):
Square brackets hold non-standard residues; d marks the D form. Peptide text beside a SMILES is read from it. 1Nal = N[C@@H](Cc1cccc2ccccc12)C(=O)O; NMeF = CN[C@@H](Cc1ccccc1)C(=O)O; pGlu = O=C1CC[C@@H](C(=O)O)N1; NMeS = CN[C@@H](CO)C(=O)O

Columns and labels:
[1] = Compound was tested in vivo for clearance after iv administration in the rat; type: ADME, organism-based
Procedure, shortened: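 Rats received each compound as an iv bolus. Serum levels were measured by RIA using an antibody recognizing the C-terminal Leu-Arg-ProNHEt; one analogue was measured with an anti-[D-Lys6]LHRH antibody instead. Whole-body clearance was calculated as dose divided by the area under the concentration–time curve and expressed in mL/min per kg.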

[2] = Compound was tested in vitro for lumenal concentration in the rat jejunal sac to decrease by 50%.; type: ADME
Procedure, shortened: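 Peptides were incubated at 37 °C inside short closed segments of rat jejunum in oxygenated Ringer's buffer, pH 6.8. At set times, segments were removed from the bath and the lumenal contents were assayed for peptide by HPLC. T1/2 is the time, in min, for the lumenal concentration to fall by 50%.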

[3] = Compound was tested in vitro for chymotrypsin degradation; type: ADME
Procedure, shortened: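 Each peptide was mixed with chymotrypsin in 30 mM sodium phosphate/100 mM NaCl, pH 6.9 (enzyme at 5 µg/mL in the buffer before mixing, prewarmed to 37 °C) and incubated at 37 °C. Aliquots were taken at set intervals from 0.083 min up to 60 min and quenched in 3:7 acetonitrile/water. Degradation was followed chromatographically, and the half-life is given in min.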

Row | SMILES | clearance [1] | half-life [2] | half-life [3]
1 | CCNC(=O)[C@@H]1CCCN1C(=O)[C@H](CCCNC(=N)N)NC(=O)[C@H](CC(C)C)NC(=O)[C@@H](CC(C)C)NC(=O)[C@H](Cc1ccc(O)cc1)NC(=O)[C@H](CO)NC(=O)[C@H](Cc1c[nH]c2ccccc12)NC(=O)[C@H](Cc1c[nH]cn1)NC(=O)[C@@H]1CCC(=O)N1 |  | 4 min | 
2 | CCNC(=O)[C@@H]1CCCN1C(=O)[C@H](CCCN=C(N)N)NC(=O)[C@H](CC(C)C)NC(=O)[C@@H](CC(C)C)NC(=O)[C@H](Cc1ccc(O)cc1)NC(=O)[C@H](CO)NC(=O)[C@H](Cc1ccc(Cl)cc1)NC(=O)[C@H](Cc1c[nH]cn1)NC(=O)[C@@H]1CCC(=O)N1 | 7.6 mL/min/kg | 4.4 min | 
3 | CCNC(=O)[C@@H]1CCCN1C(=O)[C@H](CCCN=C(N)N)NC(=O)[C@H](CC(C)C)NC(=O)[C@@H](CC(C)C)NC(=O)[C@H](Cc1ccc(O)cc1)NC(=O)[C@H](CO)NC(=O)[C@H](Cc1ccc(OC)cc1)NC(=O)[C@H](Cc1c[nH]cn1)NC(=O)[C@@H]1CCC(=O)N1 | 13.3 mL/min/kg | 14.9 min | 
4 | CCNC(=O)[C@@H]1CCCN1C(=O)[C@H](CCCN=C(N)N)NC(=O)[C@H](CC(C)C)NC(=O)[C@@H](CC(C)C)NC(=O)[C@H](Cc1ccc(O)cc1)NC(=O)[C@H](CO)NC(=O)[C@H](Cc1c[nH]c2ccccc12)NC(=O)[C@H](Cc1ccccc1)NC(=O)[C@@H]1CCC(=O)N1 ([pGlu]FWSY[dL]LRP-NHEt) |  | 2.2 min | 
5 | CCNC(=O)[C@@H]1CCCN1C(=O)[C@H](CCCN=C(N)N)NC(=O)[C@H](CC(C)C)NC(=O)[C@@H](CC(C)C)NC(=O)[C@H](Cc1ccc(O)cc1)NC(=O)[C@H](CO)NC(=O)[C@H](Cc1cccc2ccccc12)NC(=O)[C@H](Cc1c[nH]cn1)NC(=O)[C@@H]1CCC(=O)N1 ([pGlu]H[1Nal]SY[dL]LRP-NHEt) |  | 25 min | 

The remaining lines, values ahead:

Row | clearance [1] | half-life [2] | half-life [3] | SMILES
6 | 24 mL/min/kg | 60 min | 1 min | CCNC(=O)[C@@H]1CCCN1C(=O)[C@H](CCCN=C(N)N)NC(=O)[C@H](CC(C)C)NC(=O)[C@@H](CC(C)C)NC(=O)[C@H](Cc1ccc(O)cc1)NC(=O)[C@H](CO)NC(=O)[C@H](Cc1c[nH]c2ccccc12)NC(=O)[C@H](Cc1c[nH]cn1)NC(=O)CN(C)C(C)=O
7 |  | 39.1 min |  | CCNC(=O)[C@@H]1CCCN1C(=O)[C@H](CCCN=C(N)N)NC(=O)[C@H](CC(C)C)NC(=O)[C@@H](Cc1c[nH]c2ccccc12)NC(=O)[C@H](Cc1ccc(O)cc1)NC(=O)[C@H](CO)N(C)C(=O)[C@H](Cc1c[nH]c2ccccc12)NC(=O)[C@H](Cc1cnc[nH]1)NC(=O)[C@@H]1CCC(=O)N1
8 | 28.3 mL/min/kg | 55 min | > 60 min | CCNC(=O)[C@@H]1CCCN1C(=O)[C@H](CCCN=C(N)N)NC(=O)[C@H](CC(C)C)NC(=O)[C@@H](Cc1c[nH]c2ccccc12)NC(=O)[C@H](Cc1ccc(O)cc1)NC(=O)[C@H](CO)N(C)C(=O)[C@H](Cc1c[nH]c2ccccc12)NC(=O)[C@H](Cc1c[nH]cn1)NC(=O)CN(C)C(C)=O
9 |  | 10.8 min |  | CCNC(=O)[C@@H]1CCCN1C(=O)[C@H](CCCN=C(N)N)NC(=O)[C@H](CC(C)C)NC(=O)[C@@H](Cc1c[nH]c2ccccc12)NC(=O)[C@H](Cc1ccc(O)cc1)NC(=O)[C@H](CO)NC(=O)[C@H](Cc1c[nH]c2ccccc12)NC(=O)[C@H](Cc1ccccc1)NC(=O)[C@@H]1CCC(=O)N1 ([pGlu]FWSY[dW]LRP-NHEt)
10 |  | > 90 min |  | CCNC(=O)[C@@H]1CCCN1C(=O)[C@H](CCCN=C(N)N)NC(=O)[C@H](CC(C)C)NC(=O)[C@@H](CC(C)C)NC(=O)[C@H](Cc1ccc(O)cc1)NC(=O)[C@H](CO)N(C)C(=O)[C@H](Cc1c[nH]c2ccccc12)NC(=O)[C@H](Cc1c[nH]cn1)NC(=O)[C@@H]1CCC(=O)N1 ([pGlu]HW[NMeS]Y[dL]LRP-NHEt)
11 | 44.4 mL/min/kg | 44.4 min |  | CCNC(=O)[C@@H]1CCCN1C(=O)[C@H](CCCN=C(N)N)NC(=O)[C@H](CC(C)C)NC(=O)[C@@H](Cc1c[nH]c2ccccc12)NC(=O)[C@H](Cc1ccc(O)cc1)NC(=O)[C@H](CO)NC(=O)[C@H](Cc1c[nH]c2ccccc12)NC(=O)[C@H](Cc1ccccc1)N(C)C(=O)[C@@H]1CCC(=O)N1 ([pGlu][NMeF]WSY[dW]LRP-NHEt)
